The source made the active and inactive calls. No cut-off for these calls is given here.
Columns and labels:
[1] = biological target: T1, Tyrosinase (Mus musculus) (UniProt P11344); test: Inhibition of tyrosinase in mouse B16 cells assessed as reduction in melanin production at 500 uM after 3 days relative to control; format: cell-based
T1 sequence (whole entry): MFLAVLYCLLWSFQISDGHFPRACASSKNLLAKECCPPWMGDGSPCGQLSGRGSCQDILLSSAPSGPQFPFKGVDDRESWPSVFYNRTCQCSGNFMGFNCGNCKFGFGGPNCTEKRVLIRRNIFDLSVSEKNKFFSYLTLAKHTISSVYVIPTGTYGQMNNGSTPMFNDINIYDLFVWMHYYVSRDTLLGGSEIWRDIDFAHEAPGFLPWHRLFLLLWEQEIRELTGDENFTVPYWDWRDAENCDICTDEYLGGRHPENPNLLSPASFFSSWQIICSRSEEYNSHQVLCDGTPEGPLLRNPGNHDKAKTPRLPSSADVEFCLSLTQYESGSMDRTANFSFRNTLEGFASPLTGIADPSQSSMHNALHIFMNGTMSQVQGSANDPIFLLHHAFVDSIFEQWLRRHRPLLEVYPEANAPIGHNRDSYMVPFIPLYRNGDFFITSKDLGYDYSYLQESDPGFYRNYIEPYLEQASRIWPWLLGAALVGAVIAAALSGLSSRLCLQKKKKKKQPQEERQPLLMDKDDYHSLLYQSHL
Summary of the method: (§1)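 Melanin content: B16 mouse melanoma cells were seeded at 1.5 × 10^4 cells/well and incubated 24 h. They were then exposed for 3 days to 125, 250 or 500 μM peptide in 5% FBS medium. Cells were harvested with 0.25% trypsin/1 mM EDTA, washed in PBS and lysed in 1 M NaOH, 1 h at 60 °C. Absorbance was read at 420 nm. Matched DMSO without peptide served as background.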

[2] = biological target: T2, Mushroom tyrosinase (Agaricus bisporus) (UniProt O42713+Q00024+C7FF04+C7FF05); test: Inhibition of mushroom tyrosinase diphenolase activity at 100 to 500 uM using L-DOPA as substrate
Summary of the method: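 Diphenolase: 2.0 mM L-dopa (stock, 100 μL) was mixed with 0.1 M phosphate buffer pH 6.5 and peptide or water, then preincubated 10 min at 30 °C. Mushroom tyrosinase (1320 units/mL stock) was added and dopachrome followed at 475 nm, 30 °C. Residual activity = rate (ΔA475/min) with inhibitor ÷ rate with water × 100. IC50 was estimated manually from inhibition curves. Performed three times.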

[3] = biological target: T2, Mushroom tyrosinase (Agaricus bisporus); test: Inhibition of mushroom tyrosinase monophenolase activity at 100 to 500 uM using L-tyrosine as substrate
Summary of the method: (§2)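 Monophenolase: 2.0 mM L-tyrosine (stock, 100 μL) in 0.1 M phosphate buffer pH 6.5 with peptide or water was preincubated 10 min at 30 °C. Mushroom tyrosinase (1320 units/mL stock) was added and absorbance at 475 nm monitored at 30 °C. Lag time was taken by extrapolating the linear dopachrome rise to the x-axis. Residual activity = (1/lag with inhibitor)/(1/lag with water) × 100. IC50 was read manually from curves. Triplicate.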

[4] = biological target: T1, Tyrosinase (Mus musculus); test: Inhibition of tyrosinase in mouse B16 cells assessed as reduction in melanin production at 125 to 500 uM after 3 days; format: cell-based; summary of the method: as §1
[5] = test system: B16; test: Cytotoxicity against mouse B16 cells assessed as reduction in cell viability at 125 to 500 uM after 3 days by WST1/MTT assay; format: cell-based; conditions: b16, 72 h
Summary of the method: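 B16 mouse melanoma cells were grown in Eagle's MEM with Earle's salts, 5% or 10% FBS and 1% penicillin–streptomycin, 37 °C, 5% CO2. They were seeded at 1.0 × 10^3 cells/well and left 24 h. Medium was then replaced with 5% FBS medium containing peptide at 125, 250 or 500 μM. After 3 days, viability was read by WST-1. Matched DMSO without peptide served as background. Three independent experiments; mean ± SD.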

[6] = biological target: Mushroom tyrosinase (Agaricus bisporus, UniProt O42713+Q00024+C7FF04+C7FF05); test: Inhibition of mushroom tyrosinase monophenolase activity using L-tyrosine as substrate; summary of the method: as §2

Compound	inhibition [1]	inhibition [2]	inhibition [3]	inhibition [4]	IC50 [6] [µM]	Activity [5]
H-HGGEGGRPY-OH		inactive	Active	inactive		Non-Toxic
H-LQPSHY-OH	> 50%	inactive			156	Non-Toxic
H-WEAGQDQR-OH		inactive	inactive			
H-WEEEPEDER-OH		inactive	inactive			

More lines, main results first:

inhibition [1]	inhibition [2]	inhibition [3]	inhibition [4]	IC50 [6] [µM]	Compound	Activity [5]
Active					OC[C@H]1O[C@@H](Oc2ccc(O)cc2)[C@H](O)[C@@H](O)[C@@H]1O	
	inactive	inactive			H-DTVHGQW-OH	
	inactive	Active	inactive		H-HPTSEVY-OH	Non-Toxic
